Measured values as given in ChEMBL document CHEMBL3739255, “Novel Series of Dihydropyridinone P2X7 Receptor Antagonists” (J Med Chem, 2015).
≈ marks a conversion by molar mass, not a printed value.

Tests used:
Salmonella typhimurium = experiment: Genotoxicity in Salmonella typhimurium by Ames test; type: toxicity, organism-based; settings: salmonella enterica subsp. enterica serovar typhimurium
[1] = Drug level in solid phase treated with (4S)-N-[4-Chloro-5-(2-hydroxyethoxy)-2-methyl-phenyl]-4-(4-fluorophenyl)-2-oxo-3,4-dihydro-1H-pyridine-5-carboxamide after 1 month; type: physicochemical; settings: 730.5 h
[2] = Intrinsic clearance in human liver microsomes assessed per mg of protein at 1 uM after 1 hr by LC/MS/MS analysis; type: ADME; settings: read-out: CLH
P2X purinoceptor 7 [3] = target: T1, P2X purinoceptor 7 (Homo sapiens, UniProt Q99572); experiment: Antagonist activity at human P2X7R expressed in BzATP-stimulated human 1321N1 cells incubated for 20 mins followed by BzATP stimulation measured every 1 sec for 60 secs followed by 3 sec intervals for 4 mins by FLIPR Ca2+ assay in presence of ionomycin; type: cell-based
T1 sequence (Q99572 whole entry): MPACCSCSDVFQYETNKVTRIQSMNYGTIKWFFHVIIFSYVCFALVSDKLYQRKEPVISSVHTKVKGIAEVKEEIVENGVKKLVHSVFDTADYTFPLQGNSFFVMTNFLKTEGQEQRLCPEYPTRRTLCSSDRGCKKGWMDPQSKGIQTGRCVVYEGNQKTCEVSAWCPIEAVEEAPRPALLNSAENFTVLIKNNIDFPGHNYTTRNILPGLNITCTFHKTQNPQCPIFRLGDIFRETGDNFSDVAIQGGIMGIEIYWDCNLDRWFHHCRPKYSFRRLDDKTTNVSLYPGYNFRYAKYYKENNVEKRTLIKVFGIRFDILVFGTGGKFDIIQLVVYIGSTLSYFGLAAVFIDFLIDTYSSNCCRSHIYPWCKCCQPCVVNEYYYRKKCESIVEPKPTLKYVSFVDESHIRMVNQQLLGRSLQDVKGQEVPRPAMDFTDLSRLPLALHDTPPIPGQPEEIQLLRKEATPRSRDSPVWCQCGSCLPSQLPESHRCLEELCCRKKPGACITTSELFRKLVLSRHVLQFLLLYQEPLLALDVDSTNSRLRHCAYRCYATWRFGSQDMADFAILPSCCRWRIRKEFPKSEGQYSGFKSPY
Procedure, shortened: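 1321N1 cells stably expressing human P2X7R, stimulated with BzATP; calcium flux read on FLIPR. IC50 is the mean of n ≥ 2 runs, each including a positive control.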

[4] = Intrinsic clearance in rat liver microsomes assessed per mg of protein at 1 uM after 1 hr by LC/MS/MS analysis; type: ADME; settings: read-out: CLH
P2X purinoceptor 7 [5] = target: T1, P2X purinoceptor 7; experiment: Antagonist activity at P2X7R in human whole blood assessed as inhibition of LPS-induced IL-1beta production incubated for 30 mins followed by ATP addition for 30 mins by ELISA assay; type: tissue-based
Liver microsome [6] = experiment: Retention time of the compound in rat liver microsomes at 20 uM by LC/UV chromatogram analysis; type: ADME
Liver microsome [7] = experiment: Retention time of the compound in human liver microsomes at 20 uM by LC/UV chromatogram analysis; type: ADME
[8] = Drug degradation in human plasma at 10 uM after 4 hrs by LC/MS/MS analysis; type: ADME, cell-free; settings: read-out: Drug degradation
Liver microsome [9] = experiment: Drug metabolism in human liver microsomes assessed as GSH adduct UV peak area at 20 uM preincubated for 5 mins followed by NADPH addition measured after 60 mins by LC/MS/MS analysis relative to total area of GSH adduct, other metabolites, parent compound; type: ADME; settings: 1 h
Cytochrome P450 2C9 = Cytochrome P450 2C9 (Homo sapiens, UniProt P11712); experiment: Inhibition of human CYP2C9 by fluorescence assay; type: ADME
Procedure, shortened: (§1)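 IC50 values for CYP3A4, CYP2D6 and CYP2C9 from a fluorescence-based inhibition assay; average of n ≥ 2.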

[10] = Solubility of compound by lyophilization solubility assay; type: physicochemical
Rattus norvegicus = experiment: Dose normalized AUC in rat at 2 mg/kg, po administered as single dose; type: ADME, organism-based; settings: in vivo
Procedure, shortened: (§2)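 Single-dose rat PK: iv at 0.5 mg/kg and po at 2 mg/kg. n ≥ 2 animals per time point. Oral AUC normalized to dose; clearance, Vdss and half-life taken from the iv arm.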

[11] = Half life in rat at 0.5 mg/kg, iv administered as single dose; type: ADME, organism-based; settings: in vivo; procedure, shortened: as §2
[12] = Oral bioavailability in rat at 2 mg/kg administered as single dose; type: ADME, organism-based; settings: in vivo
Procedure, shortened: (§3)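 Rats given a single dose, iv 0.5 mg/kg or po 2 mg/kg, with n ≥ 2 per time point. Bioavailability is derived from the po and iv exposures. Vdss is reported in L/kg.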

Cytochrome P450 3A4 = Cytochrome P450 3A4 (Homo sapiens, UniProt P08684); experiment: Inhibition of human CYP3A4 by fluorescence assay; type: ADME; procedure, shortened: as §1
[13] = Clearance in rat at 0.5 mg/kg, iv administered as single dose; type: ADME, organism-based; settings: in vivo; procedure, shortened: as §2
Cytochrome P450 2D6 = Cytochrome P450 2D6 (Homo sapiens, UniProt P10635); experiment: Inhibition of human CYP2D6 by fluorescence assay; type: ADME; procedure, shortened: as §1
[14] = Volume of distribution at steady state in rat at 2 mg/kg, po and 0.5 mg/kg, iv administered as single dose; type: ADME, organism-based; settings: in vivo, read-out: Vdss; procedure, shortened: as §3
Liver microsome [15] = experiment: Drug metabolism in rat liver microsomes assessed as GSH adduct UV peak area at 20 uM preincubated for 5 mins followed by NADPH addition measured after 60 mins by LC/MS/MS analysis relative to total area of GSH adduct, other metabolites, parent compound; type: ADME; settings: 1 h
Liver microsome [16] = experiment: Metabolic stability in rat liver microsomes assessed as GSH adduct formation at 20 uM preincubated for 5 mins followed by NADPH addition measured after 60 mins by LC/MS/MS analysis; type: ADME; settings: 1 h
Procedure, shortened: (§4)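 Liver microsomes (human or rat) incubated with compound and glutathione. The GSH adduct is quantified by UV chromatography as % relative peak area versus the summed areas of GSH adduct, other metabolites and parent compound.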

Liver microsome [17] = experiment: Metabolic stability in human liver microsomes assessed as GSH adduct formation at 20 uM preincubated for 5 mins followed by NADPH addition measured after 60 mins by LC/MS/MS analysis; type: ADME; settings: 1 h; procedure, shortened: as §4

Chain of Cytochrome P450 2C9 (P11712 whole entry): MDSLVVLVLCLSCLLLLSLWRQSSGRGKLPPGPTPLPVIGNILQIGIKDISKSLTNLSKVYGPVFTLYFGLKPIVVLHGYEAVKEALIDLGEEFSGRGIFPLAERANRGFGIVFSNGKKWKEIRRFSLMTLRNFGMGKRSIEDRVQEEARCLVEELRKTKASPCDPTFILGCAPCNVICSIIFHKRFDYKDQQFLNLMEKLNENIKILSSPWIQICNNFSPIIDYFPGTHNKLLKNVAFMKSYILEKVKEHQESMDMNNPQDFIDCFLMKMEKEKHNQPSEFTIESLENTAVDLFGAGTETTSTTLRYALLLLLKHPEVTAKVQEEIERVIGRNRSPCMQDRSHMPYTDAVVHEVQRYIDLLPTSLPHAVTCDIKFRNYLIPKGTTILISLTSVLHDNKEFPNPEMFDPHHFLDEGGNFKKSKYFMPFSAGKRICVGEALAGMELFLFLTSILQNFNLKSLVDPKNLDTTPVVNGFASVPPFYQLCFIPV
Chain of Cytochrome P450 3A4 (P08684 whole entry): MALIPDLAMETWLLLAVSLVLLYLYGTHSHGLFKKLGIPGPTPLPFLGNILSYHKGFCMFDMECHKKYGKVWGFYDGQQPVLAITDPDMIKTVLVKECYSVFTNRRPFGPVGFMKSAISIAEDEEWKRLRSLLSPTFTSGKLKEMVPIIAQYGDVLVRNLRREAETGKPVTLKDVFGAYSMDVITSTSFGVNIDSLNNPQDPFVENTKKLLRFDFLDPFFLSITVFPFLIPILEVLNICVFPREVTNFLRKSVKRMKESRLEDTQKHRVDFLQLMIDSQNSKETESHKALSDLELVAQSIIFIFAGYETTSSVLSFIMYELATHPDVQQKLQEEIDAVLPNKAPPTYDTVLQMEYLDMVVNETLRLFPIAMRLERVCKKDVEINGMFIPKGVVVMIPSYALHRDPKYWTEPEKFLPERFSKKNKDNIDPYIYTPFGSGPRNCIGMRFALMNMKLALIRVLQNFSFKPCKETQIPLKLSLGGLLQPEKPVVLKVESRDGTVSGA
Chain of Cytochrome P450 2D6 (P10635 whole entry): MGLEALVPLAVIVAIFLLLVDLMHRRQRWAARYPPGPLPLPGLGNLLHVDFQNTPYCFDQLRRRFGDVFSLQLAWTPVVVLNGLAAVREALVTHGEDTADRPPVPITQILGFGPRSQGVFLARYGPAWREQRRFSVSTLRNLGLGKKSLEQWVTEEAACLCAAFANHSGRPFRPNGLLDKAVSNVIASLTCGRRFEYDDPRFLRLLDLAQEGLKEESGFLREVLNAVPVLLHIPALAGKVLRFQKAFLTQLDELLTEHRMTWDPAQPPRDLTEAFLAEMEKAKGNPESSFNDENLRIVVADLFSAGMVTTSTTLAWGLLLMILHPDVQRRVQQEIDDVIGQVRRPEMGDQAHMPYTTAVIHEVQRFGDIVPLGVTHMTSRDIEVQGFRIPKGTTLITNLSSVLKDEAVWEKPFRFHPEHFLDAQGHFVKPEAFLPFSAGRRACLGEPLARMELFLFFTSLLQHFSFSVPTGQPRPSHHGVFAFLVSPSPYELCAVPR

Compound | Activity (Salmonella typhimurium) | IC50 (P2X purinoceptor 7 [3]) [nM] | IC50 (P2X purinoceptor 7 [5]) [nM] | further results
Cc1cc(Cl)c(OCCO)cc1N | Toxic |  |  | Drug metabolism [1]: metabolite_detected
COc1cc(Br)c(CC(=O)N2C=CC(=O)CC2c2ccccc2)cc1OC (racemic) |  | 92 |  | microsomal CLint at 1 µM [2]: 153 µL/min/mg; microsomal CLint at 1 µM [4]: 490 µL/min/mg
COc1cc(NC(=O)N2C=CC(=O)C[C@H]2c2ccc(F)cc2)c(Br)cc1Cl |  | 37 |  | 
Cc1cc2cnn(CCO)c2cc1NC(=O)C1=CNC(=O)C[C@H]1c1ccc(F)cc1 |  | 23 | 47 | 
COc1cc(NC(=O)N2C=CC(=O)C[C@H]2c2ccc(F)cc2)c(Br)c(SC[C@H](NC(=O)CC[C@H](N)C(=O)O)C(=O)NCC(=O)O)c1O |  |  |  | Retention_time (Liver microsome [6]): 10.74 min; Retention_time (Liver microsome [7]): 10.74 min
O=C1C=CN(C(=O)Nc2cc(OCCO)c(Cl)cc2Br)[C@H](c2ccc(F)cc2)C1 |  | 40 |  | 
COc1cc(I)c(CC(=O)N2C=CC(=O)C[C@H]2c2ccccc2)cc1OC |  | 38 |  | 
Cc1cc(Cl)c(OCCO)cc1NC(=O)N1C=CC(=O)C[C@H]1c1ccc(F)cc1 |  | 9 |  | metabolised at 4 h, 10 µM [8]: 50%
Cc1ccc(-c2ccn[nH]c2=O)cc1NC(=O)C1=CN(C)C(=O)C[C@H]1c1ccc(F)cc1 | Toxic |  | 20 | 
Cc1ccc(-c2ccnn(CCO)c2=O)cc1NC(=O)C1=CN(C)C(=O)C[C@H]1c1ccc(F)cc1 | Non-toxic |  | 17 | 
Cc1ccc(-n2ncccc2=O)cc1NC(=O)C1=CN(C)C(=O)C[C@H]1c1ccc(F)cc1 | Non-toxic |  | 33 | 
CN1C=C(C(=O)Nc2cc(-c3ccn[nH]c3=O)ccc2F)[C@H](c2ccc(F)cc2)CC1=O | Non-toxic | 26 | 27 | 
COc1cc(NC(=O)N2C=CC(=O)C[C@H]2c2ccc(F)cc2)c(Br)cc1F |  | 32 |  | 
COc1cc(C)c(NC(=O)N2C=CC(=O)C[C@H]2c2ccc(F)cc2)cc1OC |  | 12 |  | microsomal CLint at 1 µM [2]: 8.2 µL/min/mg; microsomal CLint at 1 µM [4]: 25 µL/min/mg
COc1cc(Br)c(NC(=O)C2=CNC(=O)C[C@H]2c2cccc(F)c2)cc1OC |  | 9 | 107 | 
COC[C@H](O)Cn1c(=O)cnn(-c2ccc(C)c(NC(=O)C3=CN(C)C(=O)C[C@H]3c3ccc(F)cc3)c2)c1=O | Non-toxic | 30 | 17 | Stability (Liver microsome [9]): Stable; IC50 (Cytochrome P450 2C9): > 50000 nM; solubility [10]: 1020 µg/mL (≈ 1910 µM); AUC (Rattus norvegicus): 279 ng·h/mL; half-life [11]: 4 h; bioavailability [12]: 20%; IC50 (Cytochrome P450 3A4): > 50000 nM; clearance [13]: 23 mL/min/kg; IC50 (Cytochrome P450 2D6): > 50000 nM; Vd [14]: 1.2 L/kg; Stability (Liver microsome [15]): Stable
O=C1C=CN(C(=O)Nc2ccc3ncccc3c2Br)[C@H](c2ccc(F)cc2)C1 |  |  |  | Stability (Liver microsome [16]): Stable; Stability (Liver microsome [17]): Stable
Cc1cc(F)c(-c2ccnn(C)c2=O)cc1NC(=O)C1=CN(C)C(=O)C[C@H]1c1ccc(F)cc1 | Non-toxic | 8 | 13 | Stability (Liver microsome [9]): Stable; IC50 (Cytochrome P450 2C9): > 32000 nM; solubility [10]: 322 µg/mL (≈ 693 µM); AUC (Rattus norvegicus): 1121 ng·h/mL; half-life [11]: 1 h; bioavailability [12]: 64%; IC50 (Cytochrome P450 3A4): > 32000 nM; clearance [13]: 17 mL/min/kg; IC50 (Cytochrome P450 2D6): > 32000 nM; Vd [14]: 1 L/kg
COc1cc(I)c(CC(=O)N2C=CC(=O)CC2c2ccccc2)cc1OC (racemic) |  | 104 |  | microsomal CLint at 1 µM [2]: 168 µL/min/mg; microsomal CLint at 1 µM [4]: 548 µL/min/mg
Cc1ccc(-n2ccccc2=O)cc1NC(=O)C1=CN(C)C(=O)N[C@H]1c1ccc(F)cc1 | Non-toxic | 22 | 21 | 
COc1cc(C)c(C)c(NC(=O)C2=CNC(=O)C[C@H]2c2ccc(F)cc2)c1 |  | 9 |  | 
COc1cc(Br)c(NC(=O)N2C=CC(=O)CC2c2ccccc2)cc1OC (racemic) |  | 39 |  | microsomal CLint at 1 µM [2]: 22 µL/min/mg; microsomal CLint at 1 µM [4]: 78 µL/min/mg
COc1cc(Br)c(NC(=O)N2C=CC(=O)C[C@H]2c2ccc(F)cc2)cc1OC |  | 9 |  | Retention_time (Liver microsome [6]): 16.58 min; Retention_time (Liver microsome [7]): 16.58 min
COc1cc(I)c(CC(=O)N2C=CC(=O)C[C@@H]2c2ccccc2)cc1OC |  | 3800 |  | 
COc1cc(NC(=O)N2C=CC(=O)C[C@@H]2c2ccccc2)c(Br)cc1Cl |  | > 10000 |  | 
Cc1ccc(-c2ccnn(C)c2=O)cc1NC(=O)C1=CN(C)C(=O)C[C@H]1c1ccc(F)cc1 | Toxic |  | 6 | 
COc1cc(NC(=O)N2C=CC(=O)C[C@H]2c2ccccc2)c(Br)cc1Cl |  | 33 |  | 
